Measured values published in ChEMBL document CHEMBL1146199, “Daptomycin susceptibility of unusual gram-positive bacteria: comparison of results obtained by the Etest and the broth microdilution method” (2007).
Values after ≈ are worked out from the molar mass of the structure shown.

What was measured:
Assay type in all cases: functional
Listeria monocytogenes [1] = assay: Antimicrobial activity against Listeria monocytogenes by Etest
Method in brief: (§1)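 Daptomycin MIC read from an Etest strip carrying a daptomycin-plus-calcium gradient, run per manufacturer's instructions. Each isolate was compared with its broth microdilution MIC (Mueller-Hinton broth, 50 μg/ml calcium). Agreement was defined as within 1 twofold dilution. Mean log2 difference was tested by one-sample t test.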

Nocardia sp. [2] = assay: Antimicrobial activity against Nocardia spp. by Etest; method in brief: as §1
Nocardia asteroides [3] = assay: Antimicrobial activity against Nocardia asteroids by Etest; method in brief: as §1
Leuconostoc [4] = assay: Antimicrobial activity against Leuconostac spp. by Etest; method in brief: as §1
Nocardia brasiliensis [5] = assay: Antimicrobial activity against Nocardis brasiliensis by broth microdilution method
Method in brief: (§2)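 MIC by CLSI broth microdilution in Mueller-Hinton broth. Daptomycin testing used broth supplemented with calcium at physiological level (50 μg/ml). Vancomycin and linezolid were tested from standard powders. Control strains were S. aureus ATCC 29213 and Enterococcus faecalis 29212.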

Leuconostoc [6] = assay: Antimicrobial activity against Leuconostoc spp. by broth microdilution method; method in brief: as §2
Rhodococcus sp. [7] = assay: Antimicrobial activity against Rhodococcus spp. by Etest; conditions: Rhodococcus sp. (in: high G+C Gram-positive bacteria); method in brief: as §1
Nocardia asteroides [8] = assay: Antimicrobial activity against Nocardia asteroides by broth microdilution method; method in brief: as §2
Rhodococcus sp. [9] = assay: Antimicrobial activity against Rhodococcus spp. by broth microdilution method; conditions: Rhodococcus sp. (in: high G+C Gram-positive bacteria); method in brief: as §2
Listeria monocytogenes [10] = assay: Antimicrobial activity against Listeria monocytogenes by broth microdilution method; method in brief: as §2
Pediococcus [11] = assay: Antimicrobial activity against Pediococcus spp. by broth microdilution method; method in brief: as §2
Nocardia brasiliensis [12] = assay: Antimicrobial activity against Nocardis brasiliensis by Etest; method in brief: as §1
Nocardia sp. [13] = assay: Antimicrobial activity against Nocardia spp. by broth microdilution method; method in brief: as §2
Pediococcus [14] = assay: Antimicrobial activity against Pediococcus spp. by Etest; method in brief: as §1

CCCCCCCCCC(=O)N[C@@H](Cc1c[nH]c2ccccc12)C(=O)N[C@H](CC(N)=O)C(=O)N[C@@H](CC(=O)O)C(=O)N[C@@H]1C(=O)NCC(=O)N[C@@H](CCCN)C(=O)N[C@@H](CC(=O)O)C(=O)N[C@H](C)C(=O)N[C@@H](CC(=O)O)C(=O)NCC(=O)N[C@H](CO)C(=O)N[C@@H]([C@H](C)CC(=O)O)C(=O)N[C@@H](CC(=O)c2ccccc2N)C(=O)O[C@@H]1C gave an MIC50 (Listeria monocytogenes [1]) of 3 µg/mL (≈ 1.85 µM), an MIC90 (Listeria monocytogenes [1]) of 4 µg/mL (≈ 2.47 µM) and an MIC50 (Nocardia sp. [2]) of over 256 µg/mL. The MIC90 (Nocardia sp. [2]) was over 256 µg/mL, the MIC50 (Nocardia asteroides [3]) was over 256 µg/mL and the MIC90 (Nocardia asteroides [3]) was over 256 µg/mL. For the same compound, the MIC50 (Leuconostoc [4]) was 0.25 µg/mL (≈ 0.154 µM), the MIC90 (Leuconostoc [4]) was 0.5 µg/mL (≈ 0.309 µM) and the MIC50 (Nocardia brasiliensis [5]) was over 64 µg/mL. It also gave an MIC90 (Nocardia brasiliensis [5]) of over 64 µg/mL, an MIC50 (Leuconostoc [6]) of 0.12 µg/mL (≈ 0.074 µM) and an MIC90 (Leuconostoc [6]) of 0.25 µg/mL (≈ 0.154 µM). For the same compound, the MIC50 (Rhodococcus sp. [7]) was 96 µg/mL (≈ 59.2 µM), the MIC90 (Rhodococcus sp. [7]) was over 256 µg/mL and the MIC50 (Nocardia asteroides [8]) was over 64 µg/mL. For the same compound, the MIC90 (Nocardia asteroides [8]) was over 64 µg/mL, the MIC50 (Rhodococcus sp. [9]) was over 64 µg/mL and the MIC90 (Rhodococcus sp. [9]) was over 64 µg/mL. For the same compound, the MIC50 (Listeria monocytogenes [10]) was 4 µg/mL (≈ 2.47 µM), the MIC90 (Listeria monocytogenes [10]) was 4 µg/mL (≈ 2.47 µM) and the MIC50 (Pediococcus [11]) was 0.25 µg/mL (≈ 0.154 µM). The MIC90 (Pediococcus [11]) was 0.5 µg/mL (≈ 0.309 µM), the MIC50 (Nocardia brasiliensis [12]) was over 256 µg/mL and the MIC90 (Nocardia brasiliensis [12]) was over 256 µg/mL. It also gave an MIC50 (Nocardia sp. [13]) of over 64 µg/mL, an MIC90 (Nocardia sp. [13]) of over 64 µg/mL and an MIC50 (Pediococcus [14]) of 0.25 µg/mL (≈ 0.154 µM). The MIC90 (Pediococcus [14]) was 0.5 µg/mL (≈ 0.309 µM).

CN[C@H](CC(C)C)C(=O)N[C@H]1C(=O)N[C@@H](CC(N)=O)C(=O)N[C@H]2C(=O)N[C@H]3C(=O)N[C@H](C(=O)N[C@H](C(=O)O)c4cc(O)cc(O)c4-c4cc3ccc4O)[C@H](O)c3ccc(c(Cl)c3)Oc3cc2cc(c3O[C@@H]2O[C@H](CO)[C@@H](O)[C@H](O)[C@H]2O[C@H]2C[C@](C)(N)[C@H](O)[C@H](C)O2)Oc2ccc(cc2Cl)[C@H]1O [VANCOMYCIN] was tested, and the MIC50 (Nocardia brasiliensis [5]) was over 64 µg/mL, the MIC90 (Nocardia brasiliensis [5]) was over 64 µg/mL and the MIC50 (Leuconostoc [6]) was over 64 µg/mL. The MIC90 (Leuconostoc [6]) was over 64 µg/mL, the MIC50 (Nocardia asteroides [8]) was over 64 µg/mL and the MIC90 (Nocardia asteroides [8]) was over 64 µg/mL. It also gave an MIC50 (Rhodococcus sp. [9]) of 1 µg/mL (≈ 0.69 µM), an MIC90 (Rhodococcus sp. [9]) of over 64 µg/mL and an MIC50 (Listeria monocytogenes [10]) of 1 µg/mL (≈ 0.69 µM). The MIC90 (Listeria monocytogenes [10]) was 1 µg/mL (≈ 0.69 µM), the MIC50 (Pediococcus [11]) was over 64 µg/mL and the MIC90 (Pediococcus [11]) was over 64 µg/mL. The MIC50 (Nocardia sp. [13]) was over 64 µg/mL and the MIC90 (Nocardia sp. [13]) was over 64 µg/mL.

Compound CC(=O)NC[C@H]1CN(c2ccc(N3CCOCC3)c(F)c2)C(=O)O1 [LINEZOLID] has an MIC50 (Nocardia brasiliensis [5]) of 8 µg/mL (≈ 23.7 µM), an MIC90 (Nocardia brasiliensis [5]) of 8 µg/mL (≈ 23.7 µM) and an MIC50 (Leuconostoc [6]) of 4 µg/mL (≈ 11.9 µM). The MIC90 (Leuconostoc [6]) was 4 µg/mL (≈ 11.9 µM), the MIC50 (Nocardia asteroides [8]) was 4 µg/mL (≈ 11.9 µM) and the MIC90 (Nocardia asteroides [8]) was 4 µg/mL (≈ 11.9 µM). For the same compound, the MIC50 (Rhodococcus sp. [9]) was 1 µg/mL (≈ 2.96 µM), the MIC90 (Rhodococcus sp. [9]) was 2 µg/mL (≈ 5.93 µM) and the MIC50 (Listeria monocytogenes [10]) was 2 µg/mL (≈ 5.93 µM). The MIC90 (Listeria monocytogenes [10]) was 2 µg/mL (≈ 5.93 µM), the MIC50 (Pediococcus [11]) was 2 µg/mL (≈ 5.93 µM) and the MIC90 (Pediococcus [11]) was 4 µg/mL (≈ 11.9 µM). For the same compound, the MIC50 (Nocardia sp. [13]) was 4 µg/mL (≈ 11.9 µM) and the MIC90 (Nocardia sp. [13]) was 4 µg/mL (≈ 11.9 µM).
